Source: PubChem
PGC1a acetyl up = raises PGC1a acetylation signal in U2OS cells | U2OS PGC1a acetylation AlphaScreen, overnight | actives 0.21% (n = 350,000) | activation, % at 15.6 µM;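 active = every replicate reaching activation of at least 50%, whatever the mean replicate activation; inconclusive = replicates that disagree or another doubt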;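 note: hits raise the AlphaScreen acetylation signal above neutral controls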
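System: Flag-PGC1a/GCN5 U2OS cells | Quantity: 7000 cells/well | Times: Overnight compound treatment, 37 °C | Measured by: AlphaScreen proximity luminescence, anti-acetyl-lysine antibody | Dosing: One concentration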
G6PC hep suppr = PGC-1a acetylation activators affecting G6PC expression in hepatocytes; G6PC suppression (normalized activity, % of positive control; higher = more suppression), % at 26 µM; 240 tested, under 10 active; shares compounds with PGC1a acetyl up; primary mouse hepatocytes, G6PC mRNA qPCR, forskolin;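 active = dose curves showing G6PC suppression whose half-maximal dose is at most twice the top valid dose; inconclusive = flat curves with moderate negative activity, or unreliable fits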;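 note: G6PC expression relative to GAPDH housekeeping gene as delta delta Ct; 0% = median of neutral control wells and 100% = median of positive control wells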
Hep PCK1 suppr = PGC-1a acetylation activator altering hepatocyte PCK1 expression. PCK1 expression decrease, unspecified at 26 µM. shares compounds with PGC1a acetyl up. primary mouse hepatocytes, PCK1 mRNA qPCR, forskolin-stimulated. 230 tested, under 10 active;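 active = compounds lowering PCK1 expression whose fitted half-maximal concentration is at most twice the top tested dose; inconclusive = flat fit with moderate opposite-direction effect, or poor fit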;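 note: values are delta delta Ct of PCK1 relative to GAPDH; higher delta delta Ct means lower PCK1 expression so positive values indicate hits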
PGC1a hep suppr = PGC-1a acetylation activator altering hepatocyte PGC-1a expression; shares compounds with PGC1a acetyl up; primary mouse hepatocytes, PGC-1a mRNA qPCR, forskolin; top dose 26 µM; max activity (PGC-1a expression decrease), %; 240 tested, under 10 active;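 active = compound lowering PGC-1a expression with fitted half-maximal concentration at most twice its top tested dose; inconclusive = flat curve with moderate opposite-direction effect, or poor fit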;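 note: 0% = neutral control wells median and 100% = positive control wells median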
The depositor's hits bear a star; ? = inconclusive; . = not tested or not shown; [ ] = remark or other dose. These entries were drawn from the full list.

SMILES	PGC1a acetyl up	G6PC hep suppr	Hep PCK1 suppr	PGC1a hep suppr
CCOCCn1c(CN(Cc2ccccc2)Cc2ccccc2)nc2c1c(=O)n(C)c(=O)n2C	56*	.	11	27
CC(C)NC(=O)N(C)C[C@H]1OCCCC[C@@H](C)Oc2ccc(NC(=O)Nc3ccc(C(F)(F)F)cc3)cc2C(=O)N([C@H](C)CO)C[C@@H]1C	-50	.	.	.
CO[C@@H]1CN(C)C(=O)c2ccc(NC(=O)Nc3c(C)noc3C)cc2OC[C@H](C)N(CC2CC2)C[C@@H]1C	-101	.	.	.
CN(C)CCCN(C(=O)c1cc2cc([N+](=O)[O-])ccc2s1)c1nc2cc3c(cc2s1)OCCO3	-54	.	.	.
COc1ccccc1-c1ccc2c(c1)O[C@@H](CN(C)Cc1ccc3c(c1)OCO3)[C@@H](C)CN([C@@H](C)CO)S2(=O)=O	65*	553	110	54
N#Cc1ccsc1NC(=O)CSc1nnc(NC2CC2)s1	-41	.	.	.
Cc1ccccc1NC1=C/C(=N\S(=O)(=O)c2cccs2)c2ccccc2C1=O	-88	.	.	.
N/C(=N\OC(=O)CCCOc1ccccc1)c1ccc([N+](=O)[O-])cc1	-90	.	.	.
Cn1nc(-c2ccccn2)nc2c(=O)n(C)c(=O)nc1-2	-80	.	.	.
O=S(=O)(c1ccc(Cl)cc1)N1[C@@H]2CNC[C@H]1C2c1ccc(-c2cccc(F)c2)cc1 (some centres undefined)	80*	10	47	110
O=C(NCc1csc(-c2cccs2)n1)c1cccc(Cl)c1	-43	22	37	53
C[C@@H]1CN([C@@H](C)CO)C(=O)c2cc(-c3cccc(C#N)c3)cnc2O[C@H]1CN(C)C(=O)c1ccccn1	-57	.	.	.
CC1OC(CC(=O)O)CC2=C1C(=O)c1c(O)cccc1C2=O (centres undefined)	-75	.	.	.
O=C(Nc1ccccc1)C1=C[C@@H](c2ccc(C(F)(F)F)cc2)C[C@@H](OCc2ccc(CO)cc2)O1	63*	16	35	27
Cc1ccc(O)c(/C=N/NC(=O)CN2CCCC2)c1	-84	.	.	.
CN1CC=C2C(C#N)=C(N)C(C#N)(C#N)C(CCc3ccccc3)C2C1 (centres undefined)	-45	.	.	.
N#Cc1ccccc1COC(=O)c1ccc2c(c1)OCCO2	?	-9	11	-16
CCN(CC)c1ccc(S(=O)(=O)N2CCOCC2)cc1NC(=O)Cn1nc(C)c([N+](=O)[O-])c1C	-48	.	.	.
Cc1ccc(C2CC2c2n[nH]c(=S)n2-c2ccc(Cl)cc2)cc1 (centres undefined)	-45	.	.	.
COc1ccc(OC)c(NC(=O)CSc2nnc(-c3cccnc3)s2)c1	85*	-9	-11	55
COc1ccc(NC(=O)N(C)C[C@H]2OCc3ccccc3-c3c(n(C)c4ccccc34)C(=O)N([C@@H](C)CO)C[C@H]2C)c(OC)c1	85*	11[9 µM]	47	80
CCOCCn1c(CN(Cc2ccccc2)Cc2ccccc2)nc2c1c(=O)[nH]c(=O)n2C	?	-12	0.24	38
C[C@H]1CN([C@@H](C)CO)C(=O)Cc2cc(NC(=O)Nc3ccccc3)ccc2O[C@@H]1CN(C)Cc1ccccc1	-50	.	.	.
COc1ccc(-c2cnc3c(c2)C(=O)N([C@H](C)CO)C[C@H](C)[C@H](CN(C)S(=O)(=O)c2cccs2)O3)cc1	-50	.	.	.
O=C(COn1nnc2ccc(Cl)cc21)NC12CC3CC(CC(C3)C1)C2	-85	.	.	.
SMILES	PGC1a acetyl up	G6PC hep suppr	Hep PCK1 suppr	PGC1a hep suppr
O=[N+]([O-])c1cc(-c2ncccn2)c([N+](=O)[O-])s1	-61	.	.	.
CCCCOP(=O)(c1ccc(N(C)C)cc1)C(O)c1ccc(OC)cc1 (centres undefined)	-82	.	.	.
O=C1c2ccccc2C(=O)c2c1oc(C(F)(F)F)c2C(=O)c1ccccc1	-45	.	.	.
CCn1c(Cl)c(C=O)s/c1=N\S(=O)(=O)c1ccccc1	-78	.	.	.
C[C@@H]1CN([C@@H](C)CO)C(=O)CCCn2nncc2CO[C@H]1CN(C)Cc1ccc(O)cc1	-45	.	.	.
O=C(COC(=O)c1cc[n+]([O-])cc1)Nc1cccc(Cl)c1Cl	-48	.	.	.
CC(Oc1ccc2c3c(c(=O)oc2c1)CCC3)C(=O)N[C@@H](Cc1ccccc1)C(=O)O (some centres undefined)	-75	.	.	.
O=C(CCC1CCN(Cc2ccccc2Cl)CC1)NC1CC1	-95	.	.	.
O=C(CSc1nc2c(sc3ccccc32)c(=O)n1CCc1ccccc1)NCc1ccco1	-57	.	.	.
CC1CC(NS(=O)(=O)c2cccs2)CC(C)(C)C1 (centres undefined)	265*	99	69	157
CCCCN(CCCC)S(=O)(=O)c1ccc2oc(C(=O)N3CCOCC3)c(C)c2c1	102*	11	5.3	48
C=C[C@H]1C(C(=O)OCC)=CC[C@@H](c2ccccc2)N1S(=O)(=O)c1ccc(C)cc1	?	-62	?	57
CC(=O)c1ccc(OCC(=O)OCC(=O)Nc2sccc2C(N)=O)cc1	56*	9	17[8 µM]	58
O=C(Nc1nc2cc3c(cc2s1)OCCO3)c1ccncc1	-62	.	.	.
CCn1c(SCC(=O)Nc2ccc(NC(=O)c3ccco3)cc2)nnc1-c1cccs1	124*	7	-8.6	52
C#CCN(C[C@@H]1[C@@H](OC(=O)NCC2CCCCC2)[C@@H](OC(=O)NCC2CCCCC2)Cn2c(=O)ccc(=O)n21)S(=O)(=O)c1ccc(C)cc1	-91	.	.	.
CO[C@H]1CN(C)C(=O)c2cc(NS(C)(=O)=O)ccc2OC[C@@H](C)N(C(=O)CC2CC2)C[C@H]1C	-46	.	.	.
COc1ccc(N(C(=O)CCl)C(C(=O)NCCc2ccccc2)c2cccs2)cc1 (centres undefined)	-61	.	.	.
O=S(=O)(Nc1cc(Sc2ncn[nH]2)c(O)c2ccccc12)c1ccccc1	-72	.	.	.
O=C(Nc1ccc(C(F)(F)F)cc1)N1C[C@@H]2N[C@H](C1)C2c1ccc(/C=C/c2ccccc2)cc1 (some centres undefined)	-73	.	.	.
O=C(Nc1cccnc1)c1ccc(Br)s1	?	-8	27	47
COc1ccc(CC2C(=O)NC(C)C(=O)N(C)C3Cc4ccc(cc4)Oc4cc(ccc4O)CC(C(=O)NC(C)C(=O)NC(C)C(=O)N2C)N(C)C3=O)cc1 (centres undefined)	-70	.	.	.
COc1ccc(C2CC(=O)N(C)c3ccccc3S2)cc1 (centres undefined)	-41	39	45	57
CC(C(=O)N1CCc2ccccc2C1)N(c1ccccc1)S(C)(=O)=O (centres undefined)	-51	.	.	.
CCOC(=O)c1ccccc1NS(=O)(=O)c1ccc(OCC)cc1	?	17	50	70
SMILES	PGC1a acetyl up	G6PC hep suppr	Hep PCK1 suppr	PGC1a hep suppr
O=C(OCn1ncc(Br)c(Br)c1=O)c1ccc(F)cc1	-37	.	.	.
COc1ccc(CN(CCC(C)C)S(=O)(=O)c2ccccc2Br)cc1	74*	.	51	99
C[C@H](CO)N1C[C@H](C)[C@@H](CN(C)Cc2cncnc2)Oc2cc(C#CC3CC3)ccc2S1(=O)=O	-50	.	.	.
O=C(CCc1nc2ccccc2c(=O)[nH]1)OCC(=O)N1CCc2ccccc21	-53	.	.	.
COC(=O)C[C@H]1c2cc(C(F)(F)F)ccc2S(=O)(=O)N1Cc1ccc(OC)cc1	106*	29	70	68
Cn1ncc(Cl)c1C(=O)Nc1sc2c(c1C(N)=O)CCC2	59*	16	-10	39
O=C(CNC(=O)C1CCCCC1)OCC(=O)c1ccc(Cl)s1	-45	.	.	.
C[C@@H]1CN([C@H](C)CO)C(=O)CCCn2nncc2CO[C@H]1CN(C)S(=O)(=O)c1cn(C)cn1	-105	.	.	.
O=C(CN1CCC(n2cnc3cccnc32)CC1)NCc1cccs1	.	17	30	38
CCCOc1ccccc1C1C(C(=O)OC)=CN(C(C)C)C=C1C(=O)OC	-92	.	.	.
O=C(Nc1ccc(OCC(=O)N2CCC(Cc3ccccc3)CC2)cc1)c1ccco1	67*	.	0.009	23
C[C@@H]1CN([C@H](C)CO)C(=O)c2c(c3ccccc3n2C)-c2ccccc2CO[C@@H]1CN(C)C(=O)Nc1cccc(C(F)(F)F)c1	68*	112	196	157
COc1ccccc1CN1C[C@@H]2C[C@@H](c3cccc(C)n3)N3CCC[C@@]23C1=O	-43	.	.	.
CCc1nnc(N/N=C/c2ccccc2Cl)n1N	-72	.	.	.
